Experimental data taken from ChEMBL document CHEMBL4177676, “Discovery of new antimalarial agents: Second-generation dual inhibitors against FP-2 and PfDHFR via fragments assembely” (Bioorg Med Chem, 2017).
Where a name gives a salt, the structure may show the parent alone. Activity calls are given as the source filed them. The calls are words filed in the database; no cut-off is given here.

How the values were obtained:
[1] = target: T1, Falcipain 2 (Plasmodium falciparum) (UniProt Q9N6S8); experiment: Inhibition of Plasmodium falciparum FP2 at 10 uM using Z-Leu-Arg-AMC as substrate preincubated for 30 min followed by substrate addition measured after 30 mins by spectrofluorimetric method
T1 sequence (whole entry): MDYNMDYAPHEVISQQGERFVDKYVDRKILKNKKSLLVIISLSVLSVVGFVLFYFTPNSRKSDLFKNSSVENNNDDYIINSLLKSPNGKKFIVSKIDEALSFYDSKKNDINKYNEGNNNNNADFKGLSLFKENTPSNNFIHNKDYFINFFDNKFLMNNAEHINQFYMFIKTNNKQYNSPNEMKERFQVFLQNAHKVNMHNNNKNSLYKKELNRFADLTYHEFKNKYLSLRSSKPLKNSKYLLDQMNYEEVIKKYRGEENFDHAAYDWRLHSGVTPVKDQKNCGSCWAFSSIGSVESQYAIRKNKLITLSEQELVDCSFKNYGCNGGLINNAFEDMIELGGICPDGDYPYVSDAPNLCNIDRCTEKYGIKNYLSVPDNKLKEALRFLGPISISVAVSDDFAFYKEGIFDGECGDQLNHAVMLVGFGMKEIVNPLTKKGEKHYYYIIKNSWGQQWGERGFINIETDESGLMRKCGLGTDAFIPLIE
Outline: (§1)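 FP-2 (30 nM) was preincubated 30 min at room temperature with compound in 100 mM sodium acetate, 10 mM DTT, pH 5.5, with DMSO at most 1%. The fluorescence increase was then monitored for 30 min at room temperature. Percent inhibition was screened at 10 µM. IC50 values were fitted from percent inhibition versus concentration, using three independent experiments.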

[2] = target: Bifunctional dihydrofolate reductase-thymidylate synthase (Plasmodium falciparum K1) (UniProt P13922); experiment: Inhibition of Plasmodium falciparum DHFR at 10 uM using DHF as substrate preincubated for 15 mins followed DHF addition measured after 15 mins by spectrophotometric method
Outline: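 Purified P. falciparum DHFR was preincubated 15 min on ice with compound in 100 uM NADPH, 50 mM TES pH 7.0, 1 mM EDTA, 75 mM 2-mercaptoethanol and 1 mg/mL BSA. DHF was then added to start the reaction. NADPH oxidation was followed at 340 nm, and percent inhibition was taken at 10 µM.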

[3] = target: T2, Bifunctional dihydrofolate reductase-thymidylate synthase (Plasmodium falciparum K1, UniProt P13922); experiment: Inhibition of Plasmodium falciparum DHFR using DHF as substrate preincubated for 15 mins followed DHF addition measured after 15 mins by spectrophotometric method
Outline: (§2)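 Purified PfDHFR was preincubated with graded compound concentrations for 15 min on ice in 100 uM NADPH, 50 mM TES pH 7.0, 1 mM EDTA, 75 mM 2-mercaptoethanol and 1 mg/mL BSA. DHF was then added to start the reaction, and NADPH oxidation was followed at 340 nm. IC50 came from percent-inhibition versus concentration plots, three independent experiments.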

Plasmodium falciparum [4] = experiment: Antimalarial activity against mid-ring stage of chloroquine-resistant Plasmodium falciparum Dd2 infected in human O-positive erythrocytes after 72 hrs by SYBR Green I dye-based fluorescence assay; type: functional, organism-based; conditions: Dd2, 72 h
Outline: (§3)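 Sorbitol-synchronised (>80% ring) […] cultures were used at the mid-ring stage (6-10 h post-invasion), at 1% parasitemia and 2% hematocrit, with serial compound dilutions (Dd2 top concentration 10 µM). Incubation was 72 h at 37 °C under 5% CO₂/5% O₂/90% N₂. Cells were then lysed with saponin/Triton X-100 buffer containing 5X SYBR Green I, kept 2 h in the dark, and read at ex 485/em 535 nm.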

Falcipain 2 [5] = target: T3, Falcipain 2 (Plasmodium falciparum, UniProt Q9N6S8); experiment: Inhibition of Plasmodium falciparum FP2 using Z-Leu-Arg-AMC as substrate preincubated for 30 min followed by substrate addition measured after 30 mins by spectrofluorimetric method; outline: as §1
T3 sequence (Q9N6S8 whole entry): T1 sequence (whole entry)

Plasmodium falciparum [6] = experiment: Antimalarial activity against mid-ring stage of multidrug-sensitive Plasmodium falciparum 3D7 infected in human O-positive erythrocytes after 72 hrs by SYBR Green I dye-based fluorescence assay; type: functional, organism-based; conditions: 3D7, 72 h
Outline: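 Cultures were synchronised with 5% sorbitol to over 80% rings, and parasites at mid-ring stage (6–10 h post-invasion) were used at 1% parasitemia and 2% hematocrit. […] Growth ran 72 h at 37 °C under 5% CO₂, 5% O₂, 90% N₂. Cells were lysed in saponin/Triton X-100 buffer with 5X SYBR Green I, kept 2 h in the dark, and fluorescence was read at 485/535 nm.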

Plasmodium berghei = experiment: In vivo antimalarial activity against Plasmodium berghei ANKA infected in BALB/c mouse assessed as reduction in parasitemia at 20 mg/kg, po administered daily for 4 days by Giemsa staining-based method; type: functional, organism-based
Outline: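 BALB/c mice were infected with P. berghei ANKA. Starting 24 h later, they received 20 mg/kg test compound or control orally once daily for 4 days. Parasitemia was counted on Giemsa-stained blood smears every day over 10 days.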

Falcipain 2 [7] = target: T3, Falcipain 2; experiment: Inhibition of Plasmodium falciparum FP2; outline: as §1
[8] = target: T2, Bifunctional dihydrofolate reductase-thymidylate synthase; experiment: Inhibition of Plasmodium falciparum DHFR; outline: as §2
Plasmodium falciparum [9] = experiment: Antimalarial activity against mid-ring stage of Plasmodium falciparum Fab9 infected in human O-positive erythrocytes after 72 hrs by SYBR Green I dye-based fluorescence assay; type: functional, organism-based; conditions: Fab9, 72 h; outline: as §3
Plasmodium falciparum [10] = experiment: Antimalarial activity against mid-ring stage of Plasmodium falciparum GB4 infected in human O-positive erythrocytes after 72 hrs by SYBR Green I dye-based fluorescence assay; type: functional, organism-based; conditions: GB4, 72 h; outline: as §3
Plasmodium falciparum [11] = experiment: Antimalarial activity against mid-ring stage of multidrug-sensitive Plasmodium falciparum 3D7 infected in human O-positive erythrocytes at 20 uM after 72 hrs by SYBR Green I dye-based fluorescence assay; type: functional
Plasmodium falciparum [12] = experiment: Antimalarial activity against mid-ring stage of chloroquine-resistant Plasmodium falciparum Dd2 infected in human O-positive erythrocytes at 20 uM after 72 hrs by SYBR Green I dye-based fluorescence assay; type: functional

T2 sequence (P13922 whole entry): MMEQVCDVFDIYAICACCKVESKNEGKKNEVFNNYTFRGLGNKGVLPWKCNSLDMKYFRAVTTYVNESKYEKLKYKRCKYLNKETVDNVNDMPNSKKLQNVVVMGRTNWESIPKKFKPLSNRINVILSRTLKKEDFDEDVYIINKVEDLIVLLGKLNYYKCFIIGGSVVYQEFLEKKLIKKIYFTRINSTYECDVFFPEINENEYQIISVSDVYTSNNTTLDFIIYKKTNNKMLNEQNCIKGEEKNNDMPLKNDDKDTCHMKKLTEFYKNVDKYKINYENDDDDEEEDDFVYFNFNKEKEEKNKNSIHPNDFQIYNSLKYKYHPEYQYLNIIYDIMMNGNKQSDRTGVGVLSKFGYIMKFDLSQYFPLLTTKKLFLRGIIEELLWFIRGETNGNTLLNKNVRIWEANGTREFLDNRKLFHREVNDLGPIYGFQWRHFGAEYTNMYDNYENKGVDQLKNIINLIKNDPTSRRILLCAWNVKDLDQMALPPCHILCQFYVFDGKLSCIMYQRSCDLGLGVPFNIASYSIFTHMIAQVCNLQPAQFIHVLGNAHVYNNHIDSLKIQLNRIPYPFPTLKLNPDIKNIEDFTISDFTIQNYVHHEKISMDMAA
Chain of Bifunctional dihydrofolate reductase-thymidylate synthase (Plasmodium falciparum K1) (P13922 whole entry, looked up): as the sequence (P13922 whole entry) above

| SMILES | inhibition [1] | inhibition [2] | IC50 [3] | IC50 (Falcipain 2 [5]) | also measured |
| --- | --- | --- | --- | --- | --- |
| Nc1nc(N)c2cc(NCc3ccc(CCNC(=O)c4ccc(C(F)(F)F)cc4)cc3)ccc2n1 | 21.5% | 96.4% | 21.3 nM |  |  |
| COc1ccc(C(=O)NCCc2ccc(CNc3ccc4nc(N)nc(N)c4c3)cc2)cc1 | 21.2% | 95.1% | 157 nM |  |  |
| COc1cccc(C(=O)NCCc2ccc(CNc3ccc4nc(N)nc(N)c4c3)cc2)c1 | 52.6% | 96.8% | 39.6 nM | 6200 nM | IC50 (Plasmodium falciparum [4]): 2200 nM; IC50 (Plasmodium falciparum [6]): 60.5 nM; Activity (Plasmodium berghei): Active |
| Nc1nc(N)c2cc(NCc3ccc(CCNC(=O)c4cccc(F)c4)cc3)ccc2n1 | 49.8% | 98.5% | 50.6 nM |  |  |
| COc1ccc(C(=O)NCCc2ccc(CNc3ccc4nc(N)nc(N)c4c3)cc2)cc1Cl | 37.6% | 51.2% |  |  |  |
| Nc1nc(N)c2cc(NCc3ccc(CCNC(=O)c4ccco4)cc3)ccc2n1 | 28.9% | 97.8% | 107 nM |  |  |
| Nc1nc(N)c2cc(NCc3ccc(CCNC(=O)c4ccncc4)cc3)ccc2n1 | 22.9% | 51.5% |  |  |  |
| COc1cc(OC)cc(C(=O)NCCc2ccc(CNc3ccc4nc(N)nc(N)c4c3)cc2)c1 | 41.1% | 100% | 32.1 nM |  |  |
| Nc1nc(N)c2cc(NCc3ccc(CCNC(=O)c4ccc([N+](=O)[O-])cc4)cc3)ccc2n1 | 67% | 94.7% | 55.6 nM | 10000 nM | IC50 (Plasmodium falciparum [6]): 105 nM |
| COc1ccc(C(=O)NCCc2ccc(CNc3ccc4nc(N)nc(N)c4c3)cc2)cc1OC | 31.3% | 100% | 61.1 nM |  |  |
| O=C(CCc1ccc(S(=O)(=O)NCCc2ccccc2)cc1)Nc1ccc2c(c1)OCCO2 |  |  |  |  | IC50 (Falcipain 2 [7]): 54200 nM; IC50 [8]: 35500 nM |
| C[C@@H]1CC[C@H]2[C@@H](C)C(=O)O[C@@H]3O[C@@]4(C)CC[C@@H]1[C@]32OO4 [ARTEMISININ] |  |  |  |  | IC50 (Plasmodium falciparum [9]): 5.2 nM; IC50 (Plasmodium falciparum [6]): 4.1 nM; Activity (Plasmodium berghei): Active; IC50 (Plasmodium falciparum [10]): 2.2 nM |
| CC(C)C[C@H](NC(=O)[C@@H]1O[C@H]1C(=O)O)C(=O)NCCCCN=C(N)N |  |  |  | 57.2 nM |  |
| Nc1nc(N)c2cc(NCc3ccc(CCNC(=O)c4ccc5ccccc5c4)cc3)ccc2n1 | 46.4% | 100% | 67.9 nM |  |  |
| CCc1nnc(NC(=O)CCc2ccc(S(=O)(=O)Nc3ccc(F)cc3)cc2)s1 | 64.7% | 59.2% | 6300 nM | 7000 nM | IC50 (Falcipain 2 [7]): 7000 nM; Activity (Plasmodium falciparum [11]): 7.9%; IC50 [8]: 6300 nM; Activity (Plasmodium falciparum [12]): 6.2% |
| Nc1nc(N)c2cc(NCc3ccc(CCNC(=O)c4cccs4)cc3)ccc2n1 | 67.6% | 97.4% | 84.1 nM | 10000 nM | IC50 (Plasmodium falciparum [9]): 14.2 nM; IC50 (Plasmodium falciparum [4]): 1200 nM; IC50 (Plasmodium falciparum [6]): 53.1 nM; Activity (Plasmodium berghei): Active; IC50 (Plasmodium falciparum [10]): 23.4 nM |
| CC1(C)N=C(N)N=C(N)N1OCCCOc1cc(Cl)c(Cl)cc1Cl |  |  |  |  | IC50 [8]: 0.57 nM |
| CCc1nc(N)nc(N)c1-c1ccc(Cl)cc1 [PYRIMETHAMINE] |  |  |  |  | IC50 (Plasmodium falciparum [4]): > 10000 nM; Activity (Plasmodium berghei): Active |
| Nc1nc(N)c2cc(NCc3ccc(CCNC(=O)c4ccccc4F)cc3)ccc2n1 | 44.6% | 100% | 180 nM |  |  |
| Cc1nc(N)nc(N)c1OCCCOc1cc(Cl)c(Cl)cc1Cl |  |  |  |  | IC50 [8]: 229 nM |
| Nc1nc(N)c2cc(NCc3ccc(CCNC(=O)c4ccc5c(c4)OCO5)cc3)ccc2n1 | 59.2% | 100% | 26.2 nM | 5100 nM | IC50 (Plasmodium falciparum [6]): 78.6 nM |
| CC1(C)N=C(N)N=C(N)N1c1ccc(Cl)cc1 [CHLORCYCLOGUANIL HYDROCHLORIDE] |  |  |  |  | IC50 [8]: 1.5 nM |
| Nc1nc(N)c2cc(NCc3ccc(CCNC(=O)c4ccc(Cl)cc4F)cc3)ccc2n1 | 62.4% | 68.2% |  | 9100 nM |  |
| COc1ccc(OC)c(CNc2ccc3nc(N)nc(N)c3c2Cl)c1 |  |  |  |  | IC50 [8]: 0.39 nM |
| Nc1nc(N)c2cc(NCc3ccc(CCNC(=O)C4CCCCC4)cc3)ccc2n1 | 66.6% | 96% | 226 nM | 7700 nM |  |
| CC(C)(C)C1CCC(C(=O)NCCc2ccc(CNc3ccc4nc(N)nc(N)c4c3)cc2)CC1 (stereo not drawn) | 55.8% | 99.9% | 290 nM | 7400 nM |  |
| Nc1nc(N)c2cc(NCc3ccc(CCNC(=O)Cc4ccccc4)cc3)ccc2n1 | 65% | 92.4% | 70.1 nM | 7600 nM | IC50 (Plasmodium falciparum [6]): 266 nM |
| Nc1nc(N)c2cc(NCc3ccc(CCNC(=O)c4ccc(F)cc4)cc3)ccc2n1 | 52.7% | 96.7% | 118 nM | 6700 nM | IC50 (Plasmodium falciparum [6]): 391 nM |
| Nc1nc(N)c2cc(NCc3ccc(CCNC(=O)c4ccc5c(c4)OCCO5)cc3)ccc2n1 | 34.9% | 100% | 80.9 nM |  |  |
| Nc1nc(N)c2cc(NCc3ccc(CCNC(=O)CCc4ccccc4)cc3)ccc2n1 | 55.2% | 98.6% | 185 nM | 4900 nM |  |
